Bioassay records as filed in PubChem BioAssay.
NR3A LBD binder: NR3A (human) ligand-binding domain modulation; NR3A LBD differential scanning fluorimetry, Tm shift; 0% = protein alone, 100% = glycine-bound protein; Tm shift relative to glycine control, % at 25 µM; actives 2.5% (n = 340,000); AID 1259313;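 active means melting temperature shift of at least 10% of the positive control shift, at one fixed dose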
pPAFAH FP inh: pPAFAH (human) enzyme inhibition; Q13093; recombinant pPAFAH, FP-rhodamine probe fluorescence polarization; inhibition, % at 3.39 µM; actives 1.5% (n = 330,000);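 active means inhibition above the mean inhibition across the screen plus 3 SD, cut at about 25% in these data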;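 further: inhibitors block binding of the rhodamine activity-based probe so polarization drops; 0% = enzyme with DMSO and 100% = wells lacking pPAFAH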
Target sequence (Q13093 whole entry, looked up): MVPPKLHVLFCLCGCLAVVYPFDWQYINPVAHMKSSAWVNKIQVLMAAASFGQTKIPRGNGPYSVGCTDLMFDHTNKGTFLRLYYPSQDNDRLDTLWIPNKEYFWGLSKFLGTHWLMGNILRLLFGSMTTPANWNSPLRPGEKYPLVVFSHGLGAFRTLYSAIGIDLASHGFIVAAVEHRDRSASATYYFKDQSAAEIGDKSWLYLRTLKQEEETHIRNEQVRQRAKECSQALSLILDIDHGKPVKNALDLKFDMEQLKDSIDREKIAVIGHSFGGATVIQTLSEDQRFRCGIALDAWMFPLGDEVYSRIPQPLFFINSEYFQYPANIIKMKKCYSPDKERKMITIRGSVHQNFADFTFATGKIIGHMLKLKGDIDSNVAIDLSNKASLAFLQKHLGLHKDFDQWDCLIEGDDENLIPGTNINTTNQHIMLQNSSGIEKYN
UCH37 DUB inh: blocks the human deubiquitinase UCH37; Q9Y5K5; purified proteasome/UCH37, Ub-AMC cleavage fluorescence; inhibition, % (no concentration beside the values); actives 0.33% (n = 330,000); AID 588478;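 active means mean inhibition over replicate wells above about 20%, limit read from the data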;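 further: 0% = compound-free wells with enzyme and 100% = wells lacking proteasome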
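assay system = human UCH37 enzyme supplied as purified proteasome complex | amount = proteasome at 0.15 nM in the dispensed enzyme solution | schedule = 30 min compound-proteasome preincubation then 25 min substrate reaction, room temperature | measured by = fluorescence, ex 355 nm, em 460 nm | benchmarks = no-proteasome wells (full inhibition) and compound-free wells (no inhibition)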
PAFAH2 FP inh: inhibitors of human PAFAH2 | Q99487 | actives 0.99% (n = 340,000) | recombinant PAFAH2, FP-rhodamine activity probe, fluorescence polarization | inhibition, % at 3.39 µM;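 active means inhibition above the mean over all tested compounds plus 3 SD, cut at about 30% in these data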;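 further: inhibitors block probe labeling of enzyme so polarization drops; 0% = enzyme with DMSO and 100% = wells lacking PAFAH2 protein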
PAFAH1B3 FP inh: PAFAH1B3 (human) inhibition | actives 0.28% (n = 340,000) | Q15102 | AID 492972 | inhibition, % at 3.39 µM | recombinant PAFAH1B3, FP-rhodamine probe, fluorescence polarization;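 active means inhibition above the screen-wide average of all tested compounds plus 3 SD, cut at about 25% in these data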;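 further: 0% = enzyme with DMSO only and 100% = wells lacking PAFAH1B3 protein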
PAFAH1B2 FP inh: blocks human PAF acetylhydrolase 1b catalytic subunit 2; recombinant PAFAH1B2, FP-rhodamine activity probe, fluorescence polarization; inhibition, % at 3.39 µM; P68402; AID 492953; actives 1.2% (n = 340,000);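 active means inhibition above the mean of all tested compounds plus 3 SD, cut at about 24% in these data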;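 further: 0% = enzyme with DMSO and 100% = wells lacking PAFAH1B2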
An asterisk follows results filed as active; . = not tested or not shown. An excerpt weighted towards active compounds, which were near 4.8% of everything screened.

SMILES	NR3A LBD binder	pPAFAH FP inh	UCH37 DUB inh	PAFAH2 FP inh	PAFAH1B3 FP inh	PAFAH1B2 FP inh
C=C[C@]1(C)C=C2CC[C@H]3[C@@](C)(CCC[C@@]3(C)C(=O)O)[C@@H]2CC1	-6	4	1	9	0	48*
CCCCCCOc1ccc(NC(=O)CC2C(=O)N(CC)C(=S)N2Cc2ccco2)cc1 (centres undefined)	16*	7	4	-37	13	2
Nc1ncc(Br)cc1S(=O)(=O)Nc1cc(C(F)(F)F)cc(C(F)(F)F)c1	9	13	.	3	6	26*
CC(CCc1oc2ccc(Br)cc2c1-c1ccc(C)o1)=NO	.	.	1	.	.	.
Cc1cccc(N2CN=c3sc(=Cc4ccncc4)c(=O)n3C2)c1	.	.	6	.	.	.
CCC(=NNc1cccc(Cl)c1)c1cnnc(SC)n1	.	.	1	.	.	.
O=C(Nc1ccncc1)C1(c2ccccc2)CCCC1	-2	-1	-1	3	4	27*
CCN(Cc1ccccc1)c1ccccc1	0	.	.	13	9	5
S=c1[nH]nc(-c2cccnc2)n1Cc1ccccc1	0	0	1	10	7	8
N#Cc1c(Sc2ncc(C(F)(F)F)cc2Cl)nsc1CC=NOCc1c(F)cccc1Cl	.	.	-4	.	.	.
CCCC(=O)NC(c1ccco1)c1cc(Cl)c2cccnc2c1O (centres undefined)	3	30*	2	-3	12	6
O=C1OC(c2ccccc2)(c2ccc3cc(O)ccc3c2)c2ccccc21 (centres undefined)	10*	.	4	-11	6	8
COc1ccc(-c2c/c(=N\c3nc(-c4ccccc4)c(C)s3)c3ccccc3o2)cc1O	15*	14	.	-5	17	9
C[C@@H]1COC(=O)[C@H](Cc2ccc(F)cc2)C/C=C\C[C@@H](CC(=O)N[C@H](CO)Cc2ccccc2)C(=O)N1	-2	3	1	9	-4	27*
NC(=O)CC1(CC(=O)O)CCCCC1	13*	-5	2	12	7	0
O=C(NN=Cc1ccc(N2CCOCC2)cc1)c1ccccn1	.	.	12	.	.	.
CC(=NNC(=O)CNc1cccc2ccccc12)c1ccccc1	.	.	1	.	.	.
CC(=O)Nc1ccc(Nc2ncnc3c2cnn3-c2ccccc2)cc1	19*	8	-89	-9	3	4
Cc1onc(-c2c(F)cccc2Cl)c1C(=O)OCN1C(=O)c2ccccc2C1=O	2	1	4	0	1	-6
CCN(CC)C(=O)CSc1nc(O)cc(=O)n1C	1	1	7	2	1	2
O=C(Nc1cccc(Cl)c1)c1cccc(Oc2ccc([N+](=O)[O-])cc2Cl)c1	8	-8	0	-58	-89	-31
O=C(NN=Cc1cn[nH]c1-c1ccccc1)c1cccnc1	.	.	1	.	.	.
CC(C)CN1C(=S)SC(C)(C)C1n1oc(=O)n(-c2ccc(Cl)cc2)c1=O (centres undefined)	11*	0	4	-12	0	4
COc1cc(OC)c(OC)cc1C=NNC(=O)CSc1ccccc1F	.	.	-24	.	.	.
O=C(CN1CCCc2ccccc21)NN=Cc1ccc(O)cc1O	.	.	-15	.	.	.
SMILES	NR3A LBD binder	pPAFAH FP inh	UCH37 DUB inh	PAFAH2 FP inh	PAFAH1B3 FP inh	PAFAH1B2 FP inh
CC(=O)Nc1ccc(Nc2ncnc3c2cnn3-c2ccc(C)cc2C)cc1	-2	1	-2	-9	-3	0
CCOc1ccc(NC(=S)NN2C(C)CCCC2C)cc1 (centres undefined)	12*	-2	3	2	-1	-4
CC(/C=N/NC(=O)c1cc(-c2ccc(C)o2)[nH]n1)=C\c1ccccc1	22*	-4	.	-9	-5	-4
O=C(Nc1ccccc1)Nc1nnc(-c2cccs2)s1	22*	2	-13	6	1	4
CC(=O)c1ccc(OCCCC(=O)Nc2ccc(S(=O)(=O)N3CCOCC3)cc2)cc1	22*	-2	0	6	9	5
CCCCCCCCCCCCCCCCn1cc[n+](C)c1	-359	17	76*	-8	4	2
CCOc1ccc(C2C3=C(CCCC3=O)Nc3ccc4ncccc4c32)cc1 (centres undefined)	0	29*	-57	0	7	1
O=C(CN1CCN(Cc2ccccc2)CC1)c1ccc(Br)cc1	11*	.	2	-1	7	7
CN(CC(=O)Nc1ccc(F)cc1)C(=O)COC(=O)c1cc(Br)c(Br)s1	-11	.	1	18	10	24*
COCCn1c(SCC(=O)Nc2sccc2C(N)=O)nc2cc(Cl)ccc2c1=O	37*	6	3	0	5	-1
COc1ccc2c(c1)C(=NNc1ccc(C(=O)O)cc1)c1cc(OC)ccc1-2	2	31*	.	21	27*	11
CSc1ccccc1NC(=O)Nc1cccc(F)c1	5	-2	5	11	-2	-5
O=C(O)c1cc(NN=Cc2c[nH]c3ccccc23)ccc1Cl	.	.	5	.	.	.
COCc1c(Br)c(C)nc(OCC(=O)NN=Cc2cc(C)n(-c3ccc([N+](=O)[O-])cc3)c2C)c1C#N	.	.	1	.	.	.
O=c1c(Cl)c(N/N=C/c2ccc(Br)cc2)cnn1-c1ccccc1	13*	6	.	-1	-15	-4
CCc1ccc[n+](-c2[nH]c(=O)sc2C=NNC([S-])=Nc2ccccc2)c1	.	.	22*	.	.	.
Cc1ccc(C(=O)Nc2sc(C)c(C)c2C(=O)c2ccccc2)cc1	20*	0	4	-1	6	-1
Cc1cccc(C(=O)Nc2ccc(C(=O)c3ccccc3)cc2)c1	-2	-3	3	.	.	.
Cc1cccc(N=C2NC(=O)/C(=C/c3cccn3C)S2)c1C	-4	32*	6	10	8	3
COc1ccc(C2CC(c3ccccc3Br)=NN2c2ccc(S(N)(=O)=O)cc2)cc1 (centres undefined)	14*	23	-425	1	8	4
CCN(CC)S(=O)(=O)c1ccc(NN=Cc2cc(OC)ccc2O)nc1	.	.	5	.	.	.
Fc1ccc(-c2csc(Nc3ccccn3)n2)cc1	-3	7	4	-2	5	7
COc1ccccc1C/C(N)=N/OC(=O)c1ccc(C)c([N+](=O)[O-])c1	4	6	-1	24	5	2
CCCC[C@@H]1CCCO[C@@](C(=O)NCc2ccccn2)(C(F)(F)F)C1	-3	2	2	-1	-4	0
COc1ccc(C=NNC(=O)c2ccoc2C)cc1COc1ccc(Cl)cc1	.	.	3	.	.	.
c1ccc(-c2cc3c(ccc4nonc43)nn2)cc1	-4	2	5	-9	-1	0
